Test results as given in paper PMC3835248 (Journal of the American Heart Association: Cardiovascular …, 2013).
Entries after “also recorded” stand apart in the source; their conditions may differ.

Columns and labels:
[1] = tested on: IκBα; assay: Half-life of endogenous IκBα in Jurkat T cells; format: cell-based, human; settings: 1 μmol/L 30 minutes before cycloheximide, PMA/Iono-stimulated Jurkat
How it was run: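 Jurkat T cells given cycloheximide 10 μg/mL. 30 min later, left unstimulated or given PMA 5 nmol/L plus ionomycin 2 μmol/L. Parallel samples had epoxomicin 1 μmol/L 30 min before cycloheximide. Cells sampled at […]; two-step hypotonic NP-40/0.45 mol/L NaCl lysates. Infrared quantitative immunoblot; signal normalised to β-actin, expressed as % of t0; mean±SD of ≥3 experiments.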

[2] = tested on: importins α; assay: Competition of biotinylated peptides with native auto-inhibitory regions; format: binding, human; settings: biotinylated peptide, Jurkat lysate, pull-down
How it was run: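 Biotinylated peptides of importin α1, α3, α4, α5 and α7 auto-inhibitory regions, with biotinylated NLS and mutant NLS peptides, each added separately to whole-cell lysate of Jurkat T cells. Per pull-down protocol: 10 nmols peptide, lysate 1.5 mg/mL total protein, overnight. Complexes captured on streptavidin beads; importins detected by immunoblot.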

[3] = molecular target: GST-tagged Imp α5 ΔIBB (Homo sapiens, UniProt P52294); assay: Bio-Layer Interferometry; format: binding
How it was run: (§1)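 Human importin α1 or α5 lacking the importin-β-binding domain (aa 1-100), GST-tagged, expressed in E. coli BL21(DE3)-RIL as inclusion bodies. Refolded, GST-affinity purified and dialysed into pH 7.0 "intracellular" buffer. Biotinylated peptide (5 nmol/L) loaded on streptavidin biosensors, 10 min, 37°C. Protein at 50–200 nmol/L, 30°C, with GST alone as control. Association 15 min, dissociation 15 min; curves fitted 1:1 or 2:1; 3 independent experiments.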

[4] = tested on: GST-tagged Imp α1 ΔIBB; assay: Bio-Layer Interferometry; format: binding, human
How it was run: as §1

[5] = tested on: Imp α1; assay: Importin binding; parameters: species or system human
How it was run: (§2)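 Biotinylated peptides (N-terminal biotin, 5-Gly spacer), 10 nmols, incubated overnight with whole-cell lysates of unstimulated Jurkat, HeLa S3 or EA.hy926 cells (Jurkat at 1.5 mg/mL total protein). Captured on streptavidin beads; immunoblotted for importins α1, α3, α4, α5, α7, β1, with GAPDH as nonspecific control. Binding strength judged from pulled-down versus lysate amount, alongside GAPDH-normalised importin abundance per cell type.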

[6] = tested on: Imp α5; assay: Competition binding assay, Imp α5; parameters: species or system human; settings: free N50 0-300 μmol/L, Jurkat lysate
How it was run: (§3)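 Unlabelled N50 (0, 10, 30, 100, 300 μmol/L) incubated overnight at 4°C with unstimulated Jurkat lysate at 1.5, 0.3 or 0.05 mg/mL total protein. Unbound importins then pulled down with biotinylated N50 on streptavidin beads and quantified by immunoblot. Bead-bound signal without competitor set to 100%; percentage remaining per concentration, mean±SD of 3 independent experiments.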

[7] = tested on: Imp α1; assay: Competition binding assay, Imp α1; parameters: species or system human; settings: free N50 0-300 μmol/L, Jurkat lysate 1.5 mg/mL
How it was run: as §3

[8] = tested on: Imp α5; assay: Importin binding; parameters: species or system human
How it was run: as §2

[9] = tested on: Imp α4; assay: Importin binding; parameters: species or system human; settings: Jurkat T cell lysate compared to HeLa S3 and EA.hy926
How it was run: as §2

[10] = tested on: Imp α3; assay: Importin binding; parameters: species or system human; settings: HeLa S3 lysate compared to other cell types
How it was run: as §2

[11] = tested on: Imp α7; assay: Importin binding; parameters: species or system human; settings: biotinylated peptide, whole cell lysates, SA-bead pull-down, immunoblot
How it was run: as §2

[12] = tested on: Imp α4; assay: Competition binding assay, Imp α4; parameters: species or system human; settings: free N50 0-300 μmol/L, Jurkat lysate 1.5 mg/mL
How it was run: as §3

GST-tagged Imp α5 ΔIBB, sequence (P52294 101-538 limits assumed, stated change not applied): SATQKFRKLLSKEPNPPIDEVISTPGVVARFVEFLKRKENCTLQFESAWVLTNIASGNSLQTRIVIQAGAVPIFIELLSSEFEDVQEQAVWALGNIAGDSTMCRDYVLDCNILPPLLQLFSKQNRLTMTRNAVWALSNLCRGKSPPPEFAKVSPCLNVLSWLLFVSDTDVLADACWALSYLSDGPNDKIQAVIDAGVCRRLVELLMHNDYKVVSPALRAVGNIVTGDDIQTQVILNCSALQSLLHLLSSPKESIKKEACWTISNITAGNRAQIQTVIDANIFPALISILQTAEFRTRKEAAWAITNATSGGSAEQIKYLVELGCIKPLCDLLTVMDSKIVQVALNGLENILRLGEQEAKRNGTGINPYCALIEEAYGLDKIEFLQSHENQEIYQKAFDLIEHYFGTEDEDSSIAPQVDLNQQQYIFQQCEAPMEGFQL

`CC[C@H](C)[C@H](NC(=O)[C@H]([C@@H](C)CC)N(C)C(C)=O)C(=O)N[C@H](C(=O)N[C@@H](CC(C)C)C(=O)[C@@]1(C)CO1)[C@@H](C)O` [epoxomicin] was tested, and the “effect on turnover of IκBα” value [1] was “drastically slowed turnover”.
IQLRKQKREQQLFKRRNVELI [AR7] was tested, and the “competition with native ARs of importins α” value [2] was “successfully competed with native ARs of all importins α, including its own”.
For VQRDEQKLMP [N50M], the “BLI response with Imp α5” value ([3]; biotinylated peptide immobilized, Imp α5 ΔIBB 200 nmol/L) was “at the background level” and the “BLI response with Imp α1” value ([4]; biotinylated peptide immobilized, Imp α1 ΔIBB 200 nmol/L) was “at the background level”.
With VQRKRQKLMP [N50] the “relative strength of interaction with Imp α1” value ([5]; EA.hy926 lysate compared to Jurkat T cells) was “weaker”, the “relative strength of interaction with Imp α1” value ([5]; HeLa S3 lysate compared to Jurkat T cells) was “weaker” and the “inhibition of Imp α5 binding to immobilized N50, in words” value [6] was “tightly controlled by unlabeled peptide in all lysate total protein concentrations; also recorded: concentration dependent”. For the same compound, the “inhibition of Imp α1 binding to immobilized N50, in words” value [7] was “slightly inhibited; also recorded: do not substantially inhibit binding”, the “binding to Imp α5, in words” value ([3]; BLI) was “specific, high‐affinity binding; also recorded: preferential and specific binding” and the “maximum response with Imp α5 relative to maximum response with Imp α1” value ([3]; BLI, normalized by subtracting GST) was “more than 20 fold”. For the same compound, the “relative strength of interaction with Imp α5” value ([8]; all 3 cell types (Jurkat, HeLa S3, EA.hy926)) was “similarly strong in all 3 cell types”, the “relative amount of Imp α5 bound to biotinylated N50” value ([8]; compared with any of the other detected proteins) was “strikingly higher than any of the other detected proteins” and the “competition with native ARs of importins α” value [2] was “successfully competes”. The “relative strength of interaction with Imp α4” value [9] was “stronger”, the “relative strength of interaction with Imp α3” value [10] was “stronger” and the “interaction with Imp α7” value [11] was “inability to detect any interactions; also recorded: inaccessible to this peptide”. For the same compound, the “binding to Imp α1, in words” value ([4]; BLI) was “not Imp α1; also recorded: nonspecific; also recorded: low affinity” and the “inhibition of Imp α4 binding to immobilized N50, in words” value [12] was “slightly inhibited; also recorded: do not substantially inhibit binding”.
